From ChEMBL document CHEMBL3286353, “Optimization of small-molecule inhibitors of influenza virus polymerase: from thiophene-3-carboxamide to polyamido scaffolds” (J Med Chem, 2014)
Values after ≈ are worked out from the molar mass of the structure shown. Active and inactive are the calls of the source. The rule behind the calls is not given here.

Experiments:
Influenza A virus [1] = assay: Inhibition of Influenza A virus A/PR/8/34 infected in MDCK cells after 48 hrs by plaque reduction assay; assay type: functional, organism-based; details: A/PR/8/34, MDCK
In short: (§1)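 Confluent MDCK monolayers in 12-well plates were infected with about 40 PFU/well in DMEM with 1 µg/ml TPCK-trypsin and 0.14% BSA, with compound or DMSO, for 1 h at 37 °C. Overlay was serum-free medium with trypsin, BSA, 1.2% Avicel and compound. After 48 h, cells were fixed with 4% formaldehyde, stained with 0.1% toluidine blue and plaques counted, with DMSO set as 100%. EC50 is mean ± SD, ≥3 experiments in duplicate.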

[2] = Inhibition of Influenza A virus RdRP infected in human HEK293T cells after 24 hrs by dual luciferase reporter gene assay; assay type: cell-based; details: HEK-293T
In short: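 HEK 293T cells (10^5 per well) were transfected 24 h after seeding with PB1, PB2, PA and NP plasmids (100 ng each), a pol I firefly luciferase reporter (50 ng) and pRL-SV40 Renilla (50 ng), with compound or DMSO. Medium was replaced with compound-containing DMEM at 4 h. Dual luciferase was read at 24 h post-transfection, with DMSO set as 100%. EC50 is mean ± SD, ≥3 experiments in duplicate.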

[3] = Cytotoxicity against human HEK293T cells after 24 hrs by MTT assay; assay type: cell-based, HEK-293T
In short: (§2)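 MTT assay. HEK 293T or MDCK cells (2×10^4 per well) were cultured at 37 °C in DMEM with serially diluted compounds (250 to 1.9 μM), for 24 h (293T) or 48 h (MDCK). MTT (5 mg/ml stock) was then added for 4 h, cells were lysed and incubated 3 h more, and absorbance was read at 620 nm. CC50 is the concentration cutting viability 50%, mean ± SD of ≥3 independent experiments in duplicate.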

[4] = Inhibition of Influenza A virus GST-tagged PB1 (1 to 25) expressed in Escherichia coli binding to Influenza A virus 6His-tagged PA (239 to 716) expressed in Escherichia coli BL21(DE3) by ELISA
In short: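 Plates coated with 400 ng purified E. coli-expressed 6His-PA(239-716) for 3 h at 37 °C, then blocked with 2% BSA/PBS for 1 h at 37 °C. GST-PB1(1-25) (200 ng; GST alone as control) was added with compound at 10, 50, 100 or 200 μM and incubated overnight at room temperature. Detection used HRP anti-GST mAb (1:3000) and TMB at 450 nm, with DMSO set as 100%. IC50 is mean ± SD, ≥3 experiments in duplicate.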

[5] = Cytotoxicity against MDCK cells after 48 hrs by MTT assay; assay type: cell-based, Canis lupus familiaris; details: dog; in short: as §2
Human betaherpesvirus 5 = assay: Inhibition of HCMV UL54 expressed in baculovirus interaction with UL44 expressed in baculovirus after 1 hr by ELISA
In short: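 Plates coated with […] purified baculovirus-expressed HCMV UL54, then blocked with 2% BSA/PBS for 1 h. Purified UL44 ([…]) carrying a C-terminal EEF tag was added with compound or DMSO (1% final) for 1 h at 37 °C. Detection used MAb YL1/2 (1 h, 37 °C), then HRP anti-rat antibody and TMB, read at 450 nm. Compounds were tested up to 200 μM.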

[6] = Inhibition of Influenza A virus (A/Parma/24/2009(H1N1)) infected in MDCK cells after 48 hrs by plaque reduction assay; assay type: functional, cell-based; in short: as §1
[7] = Metabolic stability in human liver microsomes assessed as compound remaining after 30 mins by HPLC-MS/MS analysis; assay type: ADME; details: read-out: Stability
Influenza B virus [8] = assay: Inhibition of Influenza B virus (B/Lee/40) infected in MDCK cells after 48 hrs by plaque reduction assay; assay type: functional, organism-based; details: B/Lee/1940, MDCK; in short: as §1
Influenza A virus [9] = assay: Inhibition of Influenza A virus A/Padova/30/11(H1N1) infected in MDCK cells after 48 hrs by plaque reduction assay; assay type: functional, organism-based; in short: as §1
Influenza B virus [10] = assay: Inhibition of Influenza B virus (B/Malaysia/2506/2004) infected in MDCK cells after 48 hrs by plaque reduction assay; assay type: functional, cell-based; details: B/Malaysia/2506/2004, MDCK; in short: as §1
[11] = Inhibition of Influenza A virus (A/Solomon Islands/3/2006(H1N1)) infected in MDCK cells after 48 hrs by plaque reduction assay; assay type: functional, cell-based; in short: as §1
Influenza A virus [12] = assay: Inhibition of Influenza A virus A/[…]/67/05(H3N2) infected in MDCK cells after 48 hrs by plaque reduction assay; assay type: functional, organism-based; in short: as §1
[13] = Solubility of the compound in D2O at 25 degC after 24 hrs by NMR analysis; assay type: physicochemical
Liver microsome = assay: Metabolic stability in human liver microsomes after 30 mins by HPLC-MS/MS analysis; assay type: ADME; details: 0.5 h
[14] = Permeability of the compound by PAMPA; assay type: physicochemical

| Compound | EC50 (Influenza A virus [1]) | EC50 [2] | CC50 at 24 h [3] | IC50 [4] | CC50 at 48 h [5] | inhibition activity call (active/not active) (Human betaherpesvirus 5) | EC50 [6] | remaining at 0.5 h [7] | IC50 [2] | EC50 (Influenza B virus [8]) | EC50 (Influenza A virus [9]) | EC50 (Influenza B virus [10]) | inhibition (Human betaherpesvirus 5) | EC50 [11] | EC50 (Influenza A virus [12]) | solubility at 24 h [13] | Stability (Liver microsome) | permeability [14] |
| --- | --- | --- | --- | --- | --- | --- | --- | --- | --- | --- | --- | --- | --- | --- | --- | --- | --- | --- |
| Cc1ccc(C)c(NS(=O)(=O)c2cc(C(=O)Nc3ccccc3C(=O)Nc3ccccc3)ccc2C)c1 | 24.7 µM | > 100 µM | > 250 µM | 91.9 µM | 70.3 µM |  |  |  |  |  |  |  |  |  |  |  |  |  |
| COc1ccc(-c2cc(C(F)(F)F)n3ncc(C(=O)Nc4sc5c(c4C(N)=O)CCCC5)c3n2)cc1 |  |  | 40.4 µM | 135 µM | 51.3 µM |  |  |  |  |  |  |  |  |  |  |  |  |  |
| O=C(Nc1ccc2c(c1)CCC2)c1cnn2c(C(F)(F)F)cc(-c3cccs3)nc12 |  |  | 12.4 µM | 35.1 µM | 18.3 µM |  |  |  |  |  |  |  |  |  |  |  |  |  |
| COC(=O)C1=C(N)N(c2cccc(Cl)c2C)C2=C(C(=O)CCC2)C1c1ccc2c(c1)OCO2 (stereo unspecified) |  | 18.5 µM |  | 30.4 µM |  |  |  |  |  |  |  |  |  |  |  |  |  |  |
| O=C(Nc1ccccc1Cl)c1ccc2c(c1)C1C3CCC(C3)C1C(c1ccccc1)N2 (stereo unspecified) | > 100 µM | > 100 µM | > 250 µM | > 200 µM | > 250 µM |  |  |  |  |  |  |  |  |  |  |  |  |  |
| Cn1c(=O)cc2c3c(c(N4CCCCC4)ccc31)C(=O)c1ccccc1-2 |  |  |  |  |  | Active |  |  |  |  |  |  |  |  |  |  |  |  |
| NC(=O)c1c(NC(=O)c2cnn3c(C(F)F)cc(-c4ccccc4)nc23)sc2c1CCC2 | 75.5 µM | 29.5 µM | > 250 µM |  | > 250 µM |  | 95.5 µM | 37% | 31.4 µM | > 100 µM | > 100 µM | > 100 µM | inactive | > 100 µM | > 100 µM |  |  |  |
| NC(=O)c1ncn([C@@H]2O[C@H](CO)[C@@H](O)[C@H]2O)n1 [RIBAVIRIN] | 15.6 µM | 24.9 µM | > 250 µM |  | > 250 µM |  |  |  |  |  |  |  |  |  |  |  |  |  |
| Cc1ccc(-c2cc(C(F)(F)F)n3ncc(C(=O)Nc4sc5c(c4C(N)=O)CCCC5)c3n2)cc1 | 101 µM | 63 µM | > 250 µM | 43 µM | > 250 µM |  |  |  |  |  |  |  |  |  |  |  |  |  |
| NC(=O)c1c(NC(=O)c2nc3nc(-c4ccccc4)cc(C(F)(F)F)n3n2)sc2c1CCCC2 | 23.7 µM | 9.2 µM | > 250 µM | 7.5 µM | > 250 µM | inactive | 22.9 µM |  |  | 33.5 µM | 20.6 µM | 25.9 µM |  | 23.3 µM | 20 µM | 2.4 µg/mL (≈ 4.93 µM) | Stable | permeable |
| NC(=O)c1c(NC(=O)c2cnn3c(C(F)(F)F)cc(-c4ccccc4)nc23)sc2c1CCCC2 | > 100 µM | 70.5 µM | > 250 µM | 120 µM | > 250 µM |  |  |  |  |  |  |  |  |  |  |  |  |  |
| NC(=O)c1c(NC(=O)c2cnn3c(C(F)(F)F)cc(-c4ccccc4)nc23)sc2c1CCC2 | 57 µM | 27.5 µM | > 250 µM | 44.8 µM | > 250 µM |  |  |  |  |  |  |  |  |  |  |  |  |  |
| CCC(C)NC(=O)c1ccccc1NC(=O)c1cccc(S(=O)(=O)Nc2cc(C)ccc2C)c1 (stereo unspecified) | 35.2 µM | 25.7 µM | > 250 µM | 84 µM | > 250 µM | inactive | 22.1 µM |  |  | 15.5 µM | 16.7 µM | 19.8 µM |  | 16.5 µM | 10.8 µM |  |  |  |
| CCC(C)NC(=O)c1ccccc1NC(=O)c1cccc(S(=O)(=O)Nc2ccc(O)cc2)c1 (stereo unspecified) | > 100 µM | 82.6 µM | > 250 µM | > 200 µM | > 250 µM |  |  |  |  |  |  |  |  |  |  |  |  |  |
| CCC(C)NC(=O)c1ccccc1NC(=O)c1ccc(C)c(S(=O)(=O)Nc2cccc(NC(=O)c3ccccc3)c2)c1 (stereo unspecified) | > 100 µM | > 100 µM | > 250 µM | > 200 µM | > 250 µM |  |  |  |  |  |  |  |  |  |  |  |  |  |
| CCC(C)NC(=O)c1ccccc1NC(=O)c1cccc(S(=O)(=O)Nc2ccccc2)c1 (stereo unspecified) | 30.5 µM | 17.2 µM | > 250 µM | 9.2 µM | > 250 µM | inactive | 43 µM | 50% |  | 25.5 µM | 37.6 µM | 26.3 µM |  | 22.5 µM | 23.5 µM | 1 µg/mL (≈ 2.21 µM) |  | permeable |
| O=C(Nc1cnn(C23CC4CC(CC(C4)C2)C3)c1)c1cnn2c1NC(c1ccccc1)CC2C(F)(F)F (stereo unspecified) |  |  | 30.1 µM | > 200 µM | 20.2 µM |  |  |  |  |  |  |  |  |  |  |  |  |  |
| CCC(C)NC(=O)c1ccccc1NC(=O)c1ccc(C)c(S(=O)(=O)Nc2cc(C)ccc2C)c1 (stereo unspecified) | 18.7 µM | 45.9 µM | > 250 µM | 30.5 µM | > 250 µM | inactive | 25 µM |  |  | 21.8 µM | 22.6 µM | 29.6 µM |  | 17.5 µM | 15.9 µM |  |  |  |
| NC(=O)c1c(NC(=O)c2cnn3c(C(F)F)cc(-c4ccccc4)nc23)sc2c1CCCC2 | 66 µM | 94.2 µM | > 250 µM | 91.2 µM | > 250 µM |  |  |  |  |  |  |  |  |  |  |  |  |  |
| NC(=O)c1c(NC(=O)c2cccnc2)sc2c1CCCC2 |  |  | > 250 µM | > 200 µM | 45.2 µM |  |  |  |  |  |  |  |  |  |  |  |  |  |
